Source: PubChem (several laboratories)
This is a sample that favours compounds with a hit; in the whole collection about 2.5% have one here.
Arrestin-AP2 inh – inhibitors of beta-arrestin/AP2 binding, primary screen, biochemical, GPCR trafficking, flow cytometry; beta-arrestin 1 C-terminal peptide binding to AP2 beta2-adaptin appendage (human); FITC-arrestin peptide / GST-AP2 beads; AP2 beta2 appendage carries R879A mutation; inhibition, % at 10 µM; hit rate 0.31% among 340,000; AID 504490, 2011;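 active = inhibition above a set limit, near 3 SD of compounds lacking own fluorescence, cut at about 54% in these data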;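 note: plate controls were DMSO wells for no effect and 5 µM unlabelled arrestin peptide for full effect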
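System: GST-AP2 R879A bound to glutathione beads, E. coli-expressed. Also added: 50 nM FITC-arrestin peptide. Schedule: compound with beads 12 min RT, then probe 1 h RT. Signal: bead flow cytometry, FITC channel. Read-out basis: percent response.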
B2AR ag – beta2AR agonists driving receptor internalization, primary screen, cell-based, FAP fluorogen, flow cytometry; Beta-2 adrenergic receptor (Homo sapiens), P07550; Am2.2-beta2AR cells; response, % (test concentration not listed); hit rate 0.43% among 340,000; AID 504454, 2011;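 active = response above a set limit, near 3 SD of response in nonfluorescent compounds, cut at about 42% in these data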
ABHD5-PLIN5 inh – ABHD5-PLIN5 interaction inhibitors, primary screen, cell lysate, split luciferase complementation, luminescence; hit rate 0.78% among 360,000; Split G. princeps luciferase complementation, 4 h; Perilipin-5 (Homo sapiens) + 1-acylglycerol-3-phosphate O-acyltransferase ABHD5 (Homo …; inhibition, % at 4 µM;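 active = inhibition above the mean inhibition across every tested compound plus 3 SD, cut at about 22% in these data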;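 note: 0% = DMSO only wells and the 100% control is not disclosed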
UHRF1 binding – UHRF1 methylated DNA binding inhibitors, primary screen, counter-screen for MBD2 inhibitor project, biochemical, TR-FRET, human UHRF1, single concentration; E3 ubiquitin-protein ligase UHRF1 (Homo sapiens), Q96T88; UHRF1 binding to methylated oligo; inhibition, % at 4.4 µM; hit rate 0.75% among 370,000; AID 687016, 2013; in the data active = inhibition above about 21%;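 note: UHRF1 SRA domain binding a hemimethylated CpG hairpin DNA probe; 0% = median of test compound wells and 100% = reference inhibitor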
Rin1 Abl inh – inhibitors of Rin1-Abl protein binding, primary screen, biochemical, TR-FRET. Tyrosine-protein kinase ABL1 (Homo sapiens) + Ras and Rab interactor 1 (Homo sapiens), …. inhibition, % at 7.35 µM. hit rate 0.4% among 360,000; in the data active = inhibition above about 5%, passing the limit was not always enough
MBD2 inh – inhibitors of MBD2 binding to methylated DNA, primary screen, biochemical, TR-FRET, DNA-binding domain, human. inhibition, % at 4.4 µM. MBD2 binding to methylated oligonucleotide. Methyl-CpG-binding domain protein 2 (Homo sapiens), Q9UBB5. hit rate 0.31% among 370,000; in the data active = inhibition above about 13%
Target sequence (Q9UBB5 whole entry, looked up, the tested form may be a part): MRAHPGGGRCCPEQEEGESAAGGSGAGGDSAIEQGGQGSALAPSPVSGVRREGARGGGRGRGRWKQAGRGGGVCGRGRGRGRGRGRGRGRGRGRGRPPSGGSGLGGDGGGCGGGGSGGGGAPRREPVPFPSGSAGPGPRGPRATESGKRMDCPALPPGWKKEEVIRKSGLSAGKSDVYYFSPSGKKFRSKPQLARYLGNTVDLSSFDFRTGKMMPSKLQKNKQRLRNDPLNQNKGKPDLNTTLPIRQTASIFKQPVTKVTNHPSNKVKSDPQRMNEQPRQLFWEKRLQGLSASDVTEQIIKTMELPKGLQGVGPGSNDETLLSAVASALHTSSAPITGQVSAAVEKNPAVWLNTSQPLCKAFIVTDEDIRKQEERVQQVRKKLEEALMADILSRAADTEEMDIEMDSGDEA
Rin1-Abl confirm – Rin1-Abl binding inhibitor retest, confirmation, biochemical, TR-FRET. shares compounds with Rin1 Abl inh. inhibition, % at 7.35 µM. hit rate 49% among 1,300. purified proteins. AID 602124, 2011
GFP quencher – GFP fluorescence inhibitors and quenchers, artefact control for Rin1-Abl interaction inhibitor project, biochemical; shares compounds with Rin1 Abl inh; inhibitors/quenchers counterscreen; inhibition, % at 6.75 µM; hit rate 8.5% among 1,300;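 note: ABL1-eGFP fusion protein alone without its partner RIN1-SBP; 0% = protein with vehicle and 100% = wells lacking protein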
GFP quench DR – GFP fluorescence inhibitors and quenchers, dose response, artefact control for Rin1-Abl interaction inhibitor project, biochemical; shares compounds with Rin1 Abl inh; GFP fluorescence interference/quenching counterscreen; IC50, µM; 230 tested, under 10 active; call rule not given here;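 note: ABL1-eGFP fusion protein alone without its RIN1 binding partner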
An asterisk follows results filed as active; · = no result given. Cut-off read from the data, not from the text of the source, unless noted: active = inhibition above about 6.5%; inactive = the rest.

SMILES | Arrestin-AP2 inh | B2AR ag | ABHD5-PLIN5 inh | UHRF1 binding | Rin1 Abl inh | MBD2 inh | Rin1-Abl confirm | GFP quencher | GFP quench DR
CN(CCc1ccccc1)C(=O)c1ccc(NC(=O)Cc2cccc(NC(=O)C3CCN(C(=O)C4CCCC4)CC3)c2)cc1 | 27 | -13 | 4 | 1 | 12* | -4 | 16* | 0 | ·
O=C1C(=O)c2cccnc2-c2ncccc21 | · | · | 101* | 12 | 50* | 13 | 49* | 1 | >67
COc1ccc(CC(=O)OCC(=O)NC(=O)Nc2ccccc2F)cc1 | 29 | 2 | 3 | -1 | 8.9* | 3 | 0 | -1 | ·
CCOC(=O)Cc1csc(NC(=O)NC2(C(F)(F)F)Oc3cc(Cl)c(Cl)cc3O2)n1 | 11 | 3 | -1 | -2 | -1 | -5 | · | · | ·
Cc1ccc2cc3c(NC(=O)c4cccnc4)nn(C)c3nc2c1 | 2 | -3 | 1 | -1 | 6.0* | -7 | 21* | 0 | ·
Oc1cc2c(cc1O)C1c3ccc(O)c(O)c3OCC1(O)C2 (stereo not drawn) | 48 | 4 | 14 | 12 | 31* | 9 | 31* | 20* | ·
Nc1nc(NC2CCCC2)cc(=O)[nH]1 | -23 | -10 | 0 | -4 | 18* | -1 | 24* | 1 | >68
Cc1ccc(Cl)cc1N1CCN(C(CC(C)C)c2nnnn2CC2CCCO2)CC1 (stereo not drawn) | -1 | 4 | 8 | 0 | 7.4* | -2 | -2 | 1 | ·
O=C(Cn1cc(COC(=O)c2c3ccccc3cc3ccccc23)nn1)c1ccc(O)cc1 | · | · | · | 20 | · | 10 | · | · | ·
O=C1CCCCCC(=O)[C@H](O)C[C@H](c2ccccc2)O1 | · | · | 0 | 0 | · | -4 | · | · | ·
CC1(C)CCN2CCC(C)(C)c3c(O)ccc1c32 | 6 | -210 | 11 | -5 | 7.6* | -2 | 2 | 1 | ·
CCCCn1c(NS(=O)(=O)c2ccc(C)cc2)c(S(=O)(=O)c2ccccc2)c2nc3ccccc3nc21 | 9 | 23 | -6 | 10 | 9.6* | -5 | -3 | -1 | ·
Cc1cc(C)nc(N(C#N)Cc2ccccc2)n1 | 12 | 19 | 6 | 1 | 7.2* | 5 | -2 | 1 | ·
COc1ccc(NC(=O)CSc2ncnc3scc(-c4ccc(C)cc4)c23)cc1OC | · | · | · | -1 | · | -3 | · | · | ·
Cc1csc(SC(C)C(=O)Nc2ccc(Cl)cn2)n1 (stereo not drawn) | 10 | 5 | -7 | 13 | -5 | -2 | · | · | ·
Cc1ccc(NS(=O)(=O)c2ccccc2[N+](=O)[O-])cc1S(=O)(=O)N1CCCCC1 | -10 | -1 | -7 | 3 | -2 | 3 | · | · | ·
COc1ccc(Cl)cc1C(=O)Nn1c(C)nc2ccccc2c1=O | -7 | -17 | 9 | 3 | 0 | -1 | · | · | ·
O=C(c1ccc2ccccc2c1)C1CCCN(C(=O)c2cccnc2)C1 (stereo not drawn) | 16 | 1 | 5 | 0 | 6.9* | -3 | -5 | 0 | ·
CCN(C(=O)COC(=O)c1cc(Cl)ccc1OC)c1c(N)n(Cc2ccccc2)c(=O)[nH]c1=O | -38 | -19 | 8 | -4 | 8.7* | -3 | -3 | 2 | ·
